Laboratory results as given in ChEMBL document CHEMBL1123863, “1-[[[5-(substituted phenyl)-2-oxazolyl]methylene]amino]-2,4- imidazolidinediones, a new class of skeletal muscle relaxants” (1987).

How the values were obtained:
Mus musculus = experiment: Highest tolerated dose (p.o.) in mice.; format: functional
How it was run: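 Mice dosed orally with suspensions in 0.5% methylcellulose 4000 at 50, 200, 400 and 800 mg/kg. Muscle relaxation scored over a 2.0-h observation period on a 0 (none) to 4 (severe) scale. Acute toxicity followed for 72 h after dosing; highest tolerated oral dose given in mg/kg.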

Rattus norvegicus = experiment: Inhibition of gastrocnemius twitch tension after a cumulative dose of 36.6 mg/kg iv in rats.; format: functional; details: for inhibition in vivo at 36.6 mg/kg: Rattus norvegicus, Gastrocnemius, iv
How it was run: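 Pithed rat gastrocnemius preparation: adult male Charles River rats (385–400 g), ether anesthesia, tracheotomy, pithed, artificially respired, bilaterally vagotomized. Tubocurarine chloride 0.075 mg/kg iv given for neuromuscular blockade, isolating direct muscle action. Compounds in tetrahydro-2-furanmethanol or DMSO, given iv as sequential 0.83, 2.5, 8.3, 25 mg/kg doses. Percent twitch tension inhibition read after the cumulative dose.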

| Structure (SMILES) | HTD (Mus musculus) | Inhibition (Rattus norvegicus) | inhibition in vivo at 36.6 mg/kg (Rattus norvegicus) |
| --- | --- | --- | --- |
| O=C1CN(/N=C/c2ncc(-c3ccc(Cl)c(Cl)c3)o2)C(=O)[N-]1.[Na+] | >800 mg/kg | -71% |  |
| O=C1CN(/N=C/c2ncc(-c3ccc(Cl)cc3)o2)C(=O)[N-]1.[Na+] | 400 mg/kg | -81% |  |
| O=C1CN(/N=C/c2ncc(-c3ccc(F)cc3)o2)C(=O)[N-]1.[Na+] | 400 mg/kg | -75% |  |
| O=C1CN(/N=C/c2ncc(-c3ccc(Cl)c(Cl)c3)o2)C(=O)N1 | >800 mg/kg | -82% |  |
| O=C1CN(/N=C/c2ncc(-c3ccc(F)cc3)o2)C(=O)N1 | >800 mg/kg | -70% |  |
| O=C1CN(/N=C/c2ncc(-c3cccc(C(F)(F)F)c3)o2)C(=O)[N-]1.[Na+] | 50 mg/kg | -69% |  |
| O=C1CN(/N=C/c2ncc(-c3ccc([N+](=O)[O-])cc3)o2)C(=O)[N-]1.[Na+] | >800 mg/kg | -84% |  |
| Cc1ccc(-c2cnc(/C=N/N3CC(=O)NC3=O)o2)cc1 | >800 mg/kg | -65% |  |
| O=C1CN(/N=C/c2ncc(-c3cccc(Cl)c3)o2)C(=O)[N-]1.[Na+] | 400 mg/kg |  | -42% |
| O=C1CN(/N=C/c2ncc(-c3ccccc3)o2)C(=O)[N-]1.[Na+] | 200 mg/kg | -49% |  |
| Cc1ccc(-c2cnc(/C=N/N3CC(=O)[N-]C3=O)o2)cc1.[Na+] | >800 mg/kg | -62% |  |
| COc1ccc(-c2cnc(/C=N/N3CC(=O)NC3=O)o2)cc1 | >800 mg/kg | -47% |  |
| O=C1CN(/N=C/c2ncc(-c3ccc(Cl)cc3)o2)C(=O)N1 | >800 mg/kg | -80% |  |
| O=C1CN(/N=C/c2ncc(-c3ccc([N+](=O)[O-])cc3)o2)C(=O)N1 | >800 mg/kg | -86% |  |
| O=C1CN(/N=C/c2ncc(-c3ccccc3[N+](=O)[O-])o2)C(=O)N1 | >800 mg/kg |  | 0% |
| O=C1CN(/N=C/c2ncc(-c3cccc(C(F)(F)F)c3)o2)C(=O)N1 | 400 mg/kg | -56% |  |
| COc1ccc(-c2cnc(/C=N/N3CC(=O)[N-]C3=O)o2)cc1.[Na+] | >800 mg/kg | -58% |  |
| O=C1CN(/N=C/c2ncc(-c3ccccc3)o2)C(=O)N1 | >800 mg/kg | -41% |  |
| O=C1CN(/N=C/c2ncc(-c3ccc(Br)cc3)o2)C(=O)[N-]1.[Na+] [AZUMOLENE SODIUM] | 400 mg/kg | -83% |  |
| O=C1CN(/N=C/c2ncc(-c3ccc(Br)cc3)o2)C(=O)N1 [AZUMOLENE] | >800 mg/kg | -82% |  |
| O=C1CN(/N=C/c2ccc(-c3ccc([N+](=O)[O-])cc3)o2)C(=O)[N-]1.[Na+] [DANTROLENE SODIUM] | >400 mg/kg |  | -80% |
